In the array DNA melting data of Ke et al. (doi:10.1101/2024.01.08.574731):

What was measured:
[1] = folding enthalpy; higher = less favourable; fluorescence melt of hairpins on a sequencing array, two-state fit; conditions: sodium 0.088 M
Outline: (§1)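 Two-state fits, bootstrapped, provided melting temperature and folding enthalpy from Cy3 fluorescence normalised to pre-quench Cy3 and to control constructs. Library hairpins with annealed Cy3 and quencher oligos were imaged on a sequenced MiSeq flow cell in 50 mM Na-HEPES pH 8.0, 25 mM NaCl, at 2.5 °C intervals up to 60 °C. Four replicates were combined with inverse-variance weighting. A 9.35 °C upward shift was applied to fitted temperatures to match UV melts.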

[2] = melting temperature; fluorescence melt of hairpins on a sequencing array, two-state fit, raised by 9.35 °C to match UV melts; conditions: sodium 0.088 M
Outline: as §1

Row | Sequence | folding enthalpy [1] [kcal/mol] | Tm [2] [°C]
1 | GCGTAGAACGC ((((...)))) | -23.7 | 54.6
2 | GCGTAGACGAAAGTCCGC (((..(((....)))))) | -34.9 | 53.7
3 | GCGTAGCACGC ((((...)))) | -11 | 68.2
4 | GCGTAGCGAAAGCAAAGC ((.(.((....)).).)) | -14.2 | 54.5
5 | GCGTAGCGAAAGCAACGC ((((.((....)).)))) | -21.1 | 66.7
6 | GCGTAGCGAAAGCAATGC ((.(.((....)).).)) | -7.98 | 35.8
7 | GCGTAGCGAAAGCCAAGC ((.(.((....)).).)) | -8.12 | 39.9
8 | GCGTAGCGAAAGCCAGGC ((.(.((....)).).)) | -5.07 | 31.1
9 | GCGTAGCGAAAGCCATGC ((.(.((....)).).)) | -7.22 | 35.6
10 | GCGTAGCGAAAGCCCCGC (((..((....))..))) | -6.69 | 35.9
11 | GCGTAGCGAAAGCCTCGC (((..((....))..))) | -10.8 | 44.1
12 | GCGTAGCGAAAGCGATGC ((.(.((....)).).)) | -13.9 | 51.6
13 | GCGTAGCGAAAGCGCCGC (((..((....))..))) | -15.9 | 59.7
14 | GCGTAGCGAAAGCTAAGC ((.((((....)))).)) | -16.1 | 58.5
15 | GCGTAGGGAAACCTATGC ((.((((....)))).)) | -34.1 | 50.3
16 | GCGTAGGGAAACCTGCGC (((.(((....))).))) | -37.7 | 58.9
17 | GCGTATCGAAAGATCGC (((.(((....)))))) | -34.2 | 55.6
18 | GCGTATGCGAAAGCACGC (((..(((....)))))) | -20.9 | 53.1
19 | GCGTATGGAAACATGCGC (((.(((....))).))) | -38.2 | 57
20 | GCGTATGGACGC ((((....)))) | -21 | 51.4
21 | GCGTCAACGAAAGTTCGC (((..(((....)))))) | -27.6 | 45
22 | GCGTCAAGACGC ((((....)))) | -29.9 | 55.1
23 | GCGTCACCACGC ((((....)))) | -22.7 | 53
24 | GCGTCACGAAAGTGCGC (((.(((....)))))) | -31.1 | 66.9
25 | GCGTCAGGAAACTGGCGC (((.(((....))).))) | -43.8 | 63

Row | Sequence | folding enthalpy [1] [kcal/mol] | Tm [2] [°C]
26 | GCGTCATCGAAAGATCGC (((..(((....)))))) | -24.4 | 44
27 | GCGTCCAAACGC ((((....)))) | -18.8 | 51.4
28 | GCGTCCAGACGC ((((....)))) | -28.7 | 56.6
29 | GCGTCCATACGC ((((....)))) | -23.3 | 52.7
30 | GCGTCCCACGC ((((...)))) | -25.9 | 56.3
31 | GCGTCCCTACGC ((((....)))) | -23.2 | 53.7
32 | GCGTCCGAAAGGAACGC ((((((....))).))) | -35.7 | 64.9
33 | GCGTCCGAAAGGAGCGC ((((((....))).))) | -22.9 | 66.8
34 | GCGTCCGAAAGGATTCGC ((((((....)))..))) | -26.9 | 47.1
35 | GCGTCCTTACGC ((((....)))) | -23.6 | 53.6
36 | GCGTCGACACGC ((((....)))) | -21.5 | 51.7
37 | GCGTCGACGAAAGTCCGC (((..(((....)))))) | -22.2 | 49.7
38 | GCGTCGAGACGC ((((....)))) | -25.2 | 61
39 | GCGTCGATACGC ((((....)))) | -19.2 | 52.2
40 | GCGTCGCAACGC ((((....)))) | -20 | 56.2
41 | GCGTCGCACGC ((((...)))) | -17.5 | 64.5
42 | GCGTCGCGAAAGCCAGGC ((.(.((....)).).)) | -10.6 | 33.8
43 | GCGTCGCGAAAGCGGAGC ((..(((....)))..)) | -27.6 | 67.5
44 | GCGTCGCGAAAGCTGCGC (((..((....))..))) | -22.5 | 61.7
45 | GCGTCGGGAAACCAACGC ((((.((....)).)))) | -41.5 | 51.5
46 | GCGTCGTAACGC ((((....)))) | -21.4 | 55.3
47 | GCGTCGTTACGC ((((....)))) | -21.8 | 52.6
48 | GCGTCTCAACGC ((((....)))) | -20.3 | 56.6
49 | GCGTCTGGAAACGGACGC (((((.(....).))))) | -48.5 | 64.3
